Reference: ChEMBL document CHEMBL4715736, “Identification of anticancer agents based on the thieno[2,3-b]pyridine and 1H-pyrazole molecular scaffolds” (2016)

Tests used:
Format in all cases: functional
MDA-MB-435 = assay: Growth inhibition of human MDA-MB-435 cells assessed as cell growth at 0.01 uM incubated for 48 hrs by sulforhodamine B assay relative to control; settings: read-out: Activity
UACC-257 = assay: Growth inhibition of human UACC-257 cells assessed as cell growth at 0.01 uM incubated for 48 hrs by sulforhodamine B assay relative to control; settings: read-out: Activity
ACHN [1] = assay: Growth inhibition of human ACHN cells assessed as cell growth at 0.01 uM incubated for 48 hrs by sulforhodamine B assay relative to control; settings: read-out: Activity
CAKI-1 = assay: Growth inhibition of human CAKI-1 cells assessed as cell growth at 0.01 uM incubated for 48 hrs by sulforhodamine B assay relative to control; settings: read-out: Activity
How it was run: (§1)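 NCI Developmental Therapeutics Program NCI60 panel. Compounds that were active in the 10 µM one-dose screen went on to dose–response testing. Growth at each concentration is expressed relative to untreated control (100%). GI50 (concentration giving 50% of maximal inhibition of proliferation) and TGI (concentration giving total growth inhibition) were derived from the curves.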

RXF 393 [2] = assay: Growth inhibition of human RXF 393 cells assessed as cell growth at 0.01 uM incubated for 48 hrs by sulforhodamine B assay relative to control; settings: read-out: Activity
BT-549 [3] = assay: Growth inhibition of human BT-549 cells assessed as cell growth at 0.01 uM incubated for 48 hrs by sulforhodamine B assay relative to control; settings: read-out: Activity
K562 = assay: Growth inhibition of human K562 cells assessed as cell growth at 0.1 uM incubated for 48 hrs by sulforhodamine B assay relative to control; settings: read-out: Activity
MOLT-4 = assay: Growth inhibition of human MOLT-4 cells assessed as cell growth at 0.1 uM incubated for 48 hrs by sulforhodamine B assay relative to control; settings: read-out: Activity
HOP-62 = assay: Growth inhibition of human HOP-62 cells assessed as cell growth at 0.1 uM incubated for 48 hrs by sulforhodamine B assay relative to control; settings: read-out: Activity
NCI-H322M = assay: Growth inhibition of human NCI-H322M cells assessed as cell growth at 0.1 uM incubated for 48 hrs by sulforhodamine B assay relative to control; settings: read-out: Activity
NCI-H460 = assay: Growth inhibition of human NCI-H460 cells assessed as cell growth at 0.1 uM incubated for 48 hrs by sulforhodamine B assay relative to control; settings: read-out: Activity
COLO 205 = assay: Growth inhibition of human COLO 205 cells assessed as cell growth at 0.1 uM incubated for 48 hrs by sulforhodamine B assay relative to control; settings: read-out: Activity; how it was run: as §1
SF-539 = assay: Growth inhibition of human SF-539 cells assessed as cell growth at 0.1 uM incubated for 48 hrs by sulforhodamine B assay relative to control; settings: read-out: Activity
SNB-19 = assay: Growth inhibition of human SNB-19 cells assessed as cell growth at 0.1 uM incubated for 48 hrs by sulforhodamine B assay relative to control; settings: read-out: Activity
SNB-75 = assay: Growth inhibition of human SNB-75 cells assessed as cell growth at 0.1 uM incubated for 48 hrs by sulforhodamine B assay relative to control; settings: read-out: Activity
LOX IMVI = assay: Growth inhibition of human LOX IMVI cells assessed as cell growth at 0.1 uM incubated for 48 hrs by sulforhodamine B assay relative to control; settings: read-out: Activity
NCI/ADR-RES [4] = assay: Growth inhibition of human NCI/ADR-RES cells assessed as cell growth at 0.1 uM incubated for 48 hrs by sulforhodamine B assay relative to control; settings: read-out: Activity
786-0 = assay: Growth inhibition of human 786-0 cells assessed as cell growth at 0.1 uM incubated for 48 hrs by sulforhodamine B assay relative to control; settings: read-out: Activity; how it was run: as §1
DU-145 = assay: Growth inhibition of human DU-145 cells assessed as cell growth at 0.1 uM incubated for 48 hrs by sulforhodamine B assay relative to control; settings: read-out: Activity; how it was run: as §1
CCRF-CEM [5] = assay: Growth inhibition of human CCRF-CEM cells assessed as cell growth at 1 uM incubated for 48 hrs by sulforhodamine B assay relative to control; settings: read-out: Activity; how it was run: as §1
HOP-92 = assay: Growth inhibition of human HOP-92 cells assessed as cell growth at 1 uM incubated for 48 hrs by sulforhodamine B assay relative to control; settings: read-out: Activity
SF-268 = assay: Growth inhibition of human SF-268 cells assessed as cell growth at 1 uM incubated for 48 hrs by sulforhodamine B assay relative to control; settings: read-out: Activity
Malme-3M = assay: Growth inhibition of human Malme-3M cells assessed as cell growth at 1 uM incubated for 48 hrs by sulforhodamine B assay relative to control; settings: read-out: Activity
OVCAR-4 [6] = assay: Growth inhibition of human OVCAR-4 cells assessed as cell growth at 1 uM incubated for 48 hrs by sulforhodamine B assay relative to control; settings: read-out: Activity
BT-549 [7] = assay: Growth inhibition of human BT-549 cells assessed as cell growth at 1 uM incubated for 48 hrs by sulforhodamine B assay relative to control; settings: read-out: Activity
RPMI-8226 [8] = assay: Growth inhibition of human RPMI-8226 cells assessed as cell growth at 100 uM incubated for 48 hrs by sulforhodamine B assay relative to control; settings: read-out: Activity
SK-MEL-2 = assay: Growth inhibition of human SK-MEL-2 cells assessed as cell growth at 100 uM incubated for 48 hrs by sulforhodamine B assay relative to control; settings: read-out: Activity
SK-MEL-28 = assay: Growth inhibition of human SK-MEL-28 cells assessed as cell growth at 100 uM incubated for 48 hrs by sulforhodamine B assay relative to control; settings: read-out: Activity
SK-MEL-5 = assay: Growth inhibition of human SK-MEL-5 cells assessed as cell growth at 100 uM incubated for 48 hrs by sulforhodamine B assay relative to control; settings: read-out: Activity
NCI/ADR-RES [9] = assay: Growth inhibition of human NCI/ADR-RES cells assessed as cell growth at 100 uM incubated for 48 hrs by sulforhodamine B assay relative to control; settings: read-out: Activity
Hs-578T = assay: Growth inhibition of human Hs-578T cells assessed as cell growth at 100 uM incubated for 48 hrs by sulforhodamine B assay relative to control; settings: read-out: Activity
CCRF-CEM [10] = assay: Growth inhibition of human CCRF-CEM cells incubated for 48 hrs by sulforhodamine B assay; how it was run: as §1
RPMI-8226 [11] = assay: Growth inhibition of human RPMI-8226 cells incubated for 48 hrs by sulforhodamine B assay
How it was run: (§2)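 NCI DTP 60-line human tumour panel. Dose-response curves were run only for ligands active in the initial 10 µM screen. GI50 (concentration giving 50% of maximal inhibition of proliferation) and TGI (concentration giving total growth inhibition) were derived from these curves.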

OVCAR-4 [12] = assay: Growth inhibition of human OVCAR-4 cells incubated for 48 hrs by sulforhodamine B assay; how it was run: as §2
ACHN [13] = assay: Growth inhibition of human ACHN cells incubated for 48 hrs by sulforhodamine B assay; how it was run: as §1
RXF 393 [14] = assay: Growth inhibition of human RXF 393 cells incubated for 48 hrs by sulforhodamine B assay; how it was run: as §2
[15] = read-out: LC50 (the source's name)

Work on `CCc1ccccc1NC(=O)c1sc2nc3c(cc2c1N)C(=O)CCC3` yielded a growth at 0.01 µM (MDA-MB-435) of 92%, a growth at 0.01 µM (UACC-257) of 93% and a growth at 0.01 µM (ACHN [1]) of 93%. For the same compound, the growth at 0.01 µM (CAKI-1) was 89%, the growth at 0.01 µM (RXF 393 [2]) was 94% and the growth at 0.01 µM (BT-549 [3]) was 104%. It also gave a growth at 0.1 µM (K562) of 63%, a growth at 0.1 µM (MOLT-4) of 103% and a growth at 0.1 µM (HOP-62) of 82%. The growth at 0.1 µM (NCI-H322M) was 99%, the growth at 0.1 µM (NCI-H460) was 98% and the growth at 0.1 µM (COLO 205) was 98%. It also gave a growth at 0.1 µM (SF-539) of 93%, a growth at 0.1 µM (SNB-19) of 88% and a growth at 0.1 µM (SNB-75) of 73%. The growth at 0.1 µM (LOX IMVI) was 95%, the growth at 0.1 µM (NCI/ADR-RES [4]) was 88% and the growth at 0.1 µM (786-0) was 89%. For the same compound, the growth at 0.1 µM (DU-145) was 103%, the growth at 1 µM (CCRF-CEM [5]) was 8% and the growth at 1 µM (HOP-92) was 35%. For the same compound, the growth at 1 µM (SF-268) was 53%, the growth at 1 µM (Malme-3M) was 50% and the growth at 1 µM (OVCAR-4 [6]) was 45%. For the same compound, the growth at 1 µM (BT-549 [7]) was 50%, the growth at 100 µM (RPMI-8226 [8]) was -5% and the growth at 100 µM (SK-MEL-2) was 7%. It also gave a growth at 100 µM (SK-MEL-28) of 11%, a growth at 100 µM (SK-MEL-5) of 2% and a growth at 100 µM (NCI/ADR-RES [9]) of -6%. The growth at 100 µM (Hs-578T) was 15%, the GI50 (CCRF-CEM [10]) was 328 nM and the LC50 (CCRF-CEM [10]) was > 100000 nM. The TGI (CCRF-CEM [10]) was > 100000 nM, the GI50 (RPMI-8226 [11]) was 853 nM and the LC50 (RPMI-8226 [11]) was > 100000 nM. The TGI (RPMI-8226 [11]) was ≥ 100000 nM, the GI50 (OVCAR-4 [12]) was 31.5 nM and the TGI (OVCAR-4 [12]) was > 100000 nM. The CC50 (OVCAR-4 [12]; [15]) was > 100000 nM, the GI50 (ACHN [13]) was 18.8 nM and the TGI (ACHN [13]) was > 100000 nM. The CC50 (ACHN [13]; [15]) was > 100000 nM, the GI50 (RXF 393 [14]) was 163 nM and the TGI (RXF 393 [14]) was 777 nM. The CC50 (RXF 393 [14]; [15]) was > 100000 nM.
